Measurements as given in the RNAGym collection of RNA variant scans (doi:10.1002/anie.201605470).

B1: Osa-1-4 twister ribozyme (parent)
chain: CCGCCUAACACUGCCAAUGCCGGUCCCAAGCCCGGAUAAAAGUGGAGGGGGCGG

Variants of: B1
Assay: self-cleavage, relative activity (ratio to wild type); higher = more cleavage; co-transcriptional
Outline: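 A DNA template was synthesised for a 54-nucleotide twister ribozyme from Oryza sativa, with 97 % wild-type base and 1 % of each other base at each of the 48 positions downstream of the cleavage site. The ribozyme cleaved itself co-transcriptionally during 2 h of in vitro transcription at 37 °C. Reverse transcription with a template-switching oligonucleotide, PCR amplification and deep sequencing followed, and cleavage status came from reads with or without upstream sequence. Relative activity is the fraction cleaved normalised to wild type.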

Variant	self-cleavage
A38C A46U	0.07
A38C A46C	0.04
A38C A46G	0.06
A36U G42C	0.28
A36U G42A	0.85
A36U G42U	0.12
A36G C25A	0.22
A36G C25G	0.13
A36G C25U	0.94
A36G U43C	0.74
A36G U43A	0.92
A36G U43G	0.64
A36U A7G	0.38
A36U A7C	0.04
A36U A7U	0.07
A36G G30A	0.05
A36G G30U	0.05
A36G G30C	0.05
A36U G54A	1.01
A36U G54C	0.96
A36U G54U	1.02
A36U G23A	0.72
A36U G23C	0.05
A36U G23U	0.18

Variant	self-cleavage
A38C A39U	0.96
A38C A39G	0.96
A38C A39C	0.86
A36G A8U	0.53
A36G A8G	0.66
A36G A8C	0.1
A36G G42A	0.8
A36G G42C	0.24
A36G G42U	0.08
A36U A39G	0.98
A36U A39U	0.91
A36U A39C	0.99
A36G A40U	0.96
A36G A40G	0.95
A36G A40C	0.1
A36U G34A	0.86
A36U G34U	0.84
A36U G34C	0.66
A36G C52A	1.01
A36G C52G	1.04
A36G C52U	1.02
A36G A38C	1.07
A36G A38G	0.99
A36G A38U	1.01

Variant	self-cleavage
A36C G35C	0.75
A36C G35A	0.94
A36C G35U	0.95
A36U G49A	0.19
A36U G49U	0.17
A36U G49C	0.07
A36U G44C	1.03
A36U G44A	0.97
A36U G44U	0.96
A36U C15U	0.31
A36U C15G	0.4
A36U C15A	0.51
A36G G49U	0.27
A36G G49C	0.08
A36G G49A	0.24
U37A U43A	0.76
U37A U43C	0.44
U37A U43G	0.43
A36G G54A	1.04
A36G G54U	0.98
A36G G54C	1.01
A36U G48C	0.09
A36U G48A	0.12
A36U G48U	0.08

Variant	self-cleavage
A36U U18A	0.97
A36U U18G	0.88
A36U U18C	0.98
A36G C15U	0.89
A36G C15A	0.85
A36G C15G	0.84
A36G C27A	0.38
A36G C27U	0.32
A36G C27G	0.13
A36U C32G	0.12
A36U C32A	0.13
A36U C32U	0.15
A36U U24C	0.45
A36U U24A	0.27
A36U U24G	0.03
A36U C20A	0.82
A36U C20U	0.99
A36U C20G	0.19
A36U U12G	0.64
A36U U12C	0.58
A36U U12A	0.99
A36C G48U	0.04
A36C G48C	0.05
A36C G48A	0.05

Variant	self-cleavage
A36C G34U	0.75
A36G C20U	0.99
A36G C20G	0.12
A36G C20A	0.87
A36C G51A	0.28
A36C G51U	0.11
A36C G51C	0.07
A36C G53C	0.06
A36C G53U	0.13
A36C G53A	0.19
A36U C21U	1.04
A36U C21G	0.1
A36U C21A	0.91
A36C G47A	0.07
A36C G47C	0.06
A36C G47U	0.07
A36U G35A	0.92
A36U G35U	1.04
A36U G35C	0.82
A36G G50A	0.76
A36G G50U	1.04
A36G G50C	1.04
A36C G54A	0.27
A36C G54C	0.19

Variant	self-cleavage
A36C G54U	0.55
A36G A41C	0.97
A36G A41G	0.89
A36G A41U	0.99
A36G G13A	0.24
A36G G13C	0.03
A36G G13U	0.03
U37G U43C	0.52
U37G U43A	0.93
U37G U43G	0.68
A38C	1.02
A36C U37G	0.93
A36C U37C	0.98
A36C U37A	0.53
A36U U37A	1.01
A36U U37G	1.05
A36U U37C	1.07
A36G A46C	0.08
A36G A46G	0.11
A36G A46U	0.1
A36G G23U	0.13
A36G G23C	0.07
A36G G23A	0.62
A38C A7G	0.22

Variant	self-cleavage
A38C A7C	0.05
A38C A7U	0.08
A36U A38U	0.97
A36U A38C	1.02
A36U A38G	1
A36U C52G	1.06
A36U C52A	1.04
A36U C52U	1.06
A36G G35A	0.92
A36G G35U	0.91
A36G G35C	0.93
A36C G45C	0.04
A36C G45A	0.07
A36C G45U	0.05
A36G C21G	0.1
A36G C21A	0.64
A36G C21U	1.02
U37C U43C	0.38
U37C U43A	0.96
U37C U43G	0.66
A36U C33U	0.89
A36U C33A	0.24
A36U C33G	0.08
A36U G22U	0.9

Variant	self-cleavage
A36U G22C	0.19
A36U G22A	1.05
A36C U18C	0.67
A36C U18A	0.55
A36C U18G	0.87
A36U G30U	0.04
A36U G30C	0.06
A36U G30A	0.03
A36C U24C	0.07
A36C U24G	0.03
A36C U24A	0.06
A36C G49A	0.06
A36C G49C	0.06
A36C G49U	0.06
A36U A41C	0.99
A36U A41U	1.02
A36U A41G	0.68
A36G G22A	1.01
A36G G22C	0.07
A36G G22U	0.57
A36U G47A	0.32
A36U G47C	0.13
A36U G47U	0.31
A36G C26U	0.98

Variant	self-cleavage
A36G C26G	0.13
A36G C26A	0.06
A36G A39U	0.97
A36G A39C	1.05
A36G A39G	1.01
A36G U18C	0.98
A36G U18G	0.85
A36G U18A	0.98
A36G U12C	0.69
A36G U12G	0.39
A36G U12A	0.99
A36G C32A	0.09
A36G C32U	0.17
A36G C32G	0.16
A36C G50C	0.22
A36C G50U	0.37
A36C G50A	0.77
A36G G51U	0.37
A36G G51C	0.18
A36G G51A	0.78
A36C G42A	0.1
A36C G42U	0.04
A36C G42C	0.08
A36U G13A	0.14

Variant	self-cleavage
A36U G13C	0.03
A36U G13U	0.03
A36G G45A	0.54
A36G G45C	0.07
A36G G45U	0.21
A36C G44A	0.16
A36C G44U	0.37
A36C G44C	0.58
A38C A41U	1
A38C A41G	0.69
A38C A41C	0.91
A36G U37A	1.02
A36G U37G	1.03
A36G U37C	1.04
A36G C9G	0.89
A36G C9U	0.77
A36G C9A	0.53
A36U G19U	0.93
A36U G19A	0.48
A36U G19C	0.67
A36G G48U	0.12
A36G G48C	0.15
A36G G48A	0.15
A36G C14G	0.37

Variant	self-cleavage
A36G C14A	0.19
A36G C14U	0.88
A36U G53U	0.46
A36U G53C	0.11
A36U G53A	0.94
A36G G19C	0.13
A36G G19A	0.8
A36G G19U	0.99
A36G U24C	0.44
A36G U24G	0.04
A36G U24A	0.52
A36G C31G	0.16
A36G C31A	0.04
A36G C31U	1.01
A36U G51U	0.52
A36U G51A	0.84
A36U G51C	0.16
A36U G50C	1.06
A36U G50A	0.87
A36U G50U	1.03
U37G	1.03
U37A	0.79
U37C	1.04
A36U C27A	0.29

Variant	self-cleavage
A36U C27U	0.28
A36U C27G	0.09
A36C U43G	0.11
A36C U43C	0.13
A36C U43A	0.15
A36U C11G	0.72
A36U C11U	0.94
A36U C11A	0.87
A38C A40C	0.09
A38C A40G	0.84
A38C A40U	0.6
A38C A8C	0.07
A38C A8U	0.28
A38C A8G	0.53
A36U A8C	0.09
A36U A8U	0.34
A36U A8G	0.71
A36G G47U	0.47
A36G G47C	0.2
A36G G47A	0.54
A36G G53U	0.61
A36G G53C	0.13
A36G G53A	0.95
A36U C14U	0.5

Variant	self-cleavage
A36U C14A	0.07
A36U C14G	0.13
A36G C33U	0.94
A36G C33G	0.09
A36G C33A	0.14
A36U C9G	0.9
A36U C9U	0.83
A36U C9A	0.47
A36U G45U	0.13
A36U G45C	0.05
A36U G45A	0.46
A36U C25U	0.92
A36U C25G	0.1
A36U C25A	0.12
A36G G44A	1.01
A36G G44C	0.97
A36G G44U	0.97
A36U C26A	0.04
A36U C26U	1
A36U C26G	0.08
A36G G34A	0.91
A36G G34U	0.82
A36G G34C	0.31
A36G C11A	0.85

Variant	self-cleavage
A36G C11U	0.93
A36G C11G	0.73
A36U	1.03
A36G	1.03
A36U U43C	0.38
A36U U43A	0.99
A36U U43G	0.64
A36U A46U	0.08
A36U A46C	0.08
A36U A46G	0.09
A36U C31G	0.07
A36U C31U	0.95
A36U C31A	0.03
A36U A40G	0.84
A36U A40C	0.08
A36U A40U	0.63
A36C U12A	0.13
A36C U12C	0.08
A36C U12G	0.13
A36G A7U	0.1
A36G A7C	0.05
A36G A7G	0.5
